What all share (assay type): functional
Assay [1] in a line: Antioxidant activity assessed as reduction of potassium ferricyanide trivalent iron into potassium ferrocyanide bivalent iron and ferrous iron by measuring eliminate efficiency at 1.2 g/L relative to control. Also on record: scale not given: the % may be the effect or the level left. A digest of the protocol: (§1)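 Reducing capacity was read as absorbance at 700 nm, where higher absorbance means greater reducing ability. Tested at 0.2–1.2 g/L against sesamol as positive control. Values are means from at least eight independent experiments, each in triplicate (n = 3), with t-tests (p < 0.05).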

A short description of assay [2]: Antioxidant activity assessed as hydroxyl radical scavenging rate at 0.6 g/L relative to control. A digest of the protocol:
(§2)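 Hydroxyl radical scavenging was read as absorbance of the reaction solution at 510 nm by a fixed reaction time method. Derivatives were tested at 0.2–1.2 g/L, with sesamol as positive control. Values are means ± SD from at least eight independent experiments, each in triplicate (n = 3), with t-tests (p < 0.05).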

Assay [3] can be described thus: Antioxidant activity assessed as superoxide anion radical scavenging rate at 1 g/L relative to control. A digest of the protocol:
(§3)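 Pyrocatechol autoxidation in weak alkaline medium produces a coloured intermediate and superoxide anion; the intermediate absorbs maximally at 320 nm. Scavenging rate was measured at 0.2–1.2 g/L, with sesamol as positive control. Values are means ± SD from at least eight independent experiments, each in triplicate (n = 3), with t-tests (p < 0.05).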

Assay [4] can be described thus: Antioxidant activity assessed as superoxide anion radical scavenging rate at 0.8 g/L relative to control. The procedure, abridged:
as §3

Assay [5] is described as follows: Antioxidant activity assessed as hydroxyl radical scavenging rate at 0.8 g/L relative to control. The procedure, abridged: as §2
Assay [6] in a line: Antioxidant activity assessed as hydroxyl radical scavenging rate at 0.2 g/L relative to control. The procedure, abridged: as §2
A short description of assay [7]: Antioxidant activity assessed as hydroxyl radical scavenging rate at 0.4 g/L relative to control. A digest of the protocol:
as §2

Assay [8] in a line: Antioxidant activity assessed as reduction of potassium ferricyanide trivalent iron into potassium ferrocyanide bivalent iron and ferrous iron by measuring eliminate efficiency at 0.2 g/L relative to control. Also on record: scale not given: the % may be the effect or the level left. A digest of the protocol: as §1
Assay [9] is described as follows: Antioxidant activity assessed as reduction in lipid peroxidation by measuring antiperoxide-index at 1.2 g/L by thiobarbituric acid method relative to control. Set-up: scale not given: the % may be the effect or the level left. The procedure, abridged: (§4)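 Anti-lipid-peroxidation (antiperoxide index, %) was tested at 0.2–1.2 g/L, with sesamol as positive control. Values are means ± SD from at least eight independent experiments, each in triplicate (n = 3), with t-tests (p < 0.05).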

The nature of assay [10]: Antioxidant activity assessed as reduction of potassium ferricyanide trivalent iron into potassium ferrocyanide bivalent iron and ferrous iron by measuring eliminate efficiency at 1 g/L relative to control. Also on record: scale not given: the % may be the effect or the level left. A digest of the protocol: as §1
Assay [11] in a line: Antioxidant activity assessed as superoxide anion radical scavenging rate at 0.2 g/L relative to control. The procedure, abridged: as §3
The nature of assay [12]: Antioxidant activity assessed as reduction in lipid peroxidation by measuring antiperoxide-index at 0.8 g/L by thiobarbituric acid method relative to control. Set-up: scale not given: the % may be the effect or the level left. The procedure, abridged:
as §4

The nature of assay [13]: Antioxidant activity assessed as reduction of potassium ferricyanide trivalent iron into potassium ferrocyanide bivalent iron and ferrous iron by measuring eliminate efficiency at 0.8 g/L relative to control. Set-up: scale not given: the % may be the effect or the level left. A digest of the protocol:
as §1

Assay [14] is described as follows: Antioxidant activity assessed as superoxide anion radical scavenging rate at 1.2 g/L relative to control. A digest of the protocol: as §3
Assay [15] is described as follows: Antioxidant activity assessed as hydroxyl radical scavenging rate at 1.2 g/L relative to control. A digest of the protocol:
as §2

The nature of assay [16]: Antioxidant activity assessed as reduction in lipid peroxidation by measuring antiperoxide-index at 1 g/L by thiobarbituric acid method relative to control. Also on record: scale not given: the % may be the effect or the level left. A digest of the protocol:
as §4

The nature of assay [17]: Antioxidant activity assessed as superoxide anion radical scavenging rate at 0.4 g/L relative to control. The procedure, abridged: as §3
Assay [18] in a line: Antioxidant activity assessed as hydroxyl radical scavenging rate at 1 g/L relative to control. The procedure, abridged:
as §2

Assay [19] can be described thus: Antioxidant activity assessed as reduction of potassium ferricyanide trivalent iron into potassium ferrocyanide bivalent iron and ferrous iron by measuring eliminate efficiency at 0.4 g/L relative to control. Set-up: scale not given: the % may be the effect or the level left. A digest of the protocol: as §1
Assay [20] can be described thus: Antioxidant activity assessed as reduction in lipid peroxidation by measuring antiperoxide-index at 0.6 g/L by thiobarbituric acid method relative to control. Set-up: scale not given: the % may be the effect or the level left. The procedure, abridged: as §4
Assay [21] is described as follows: Antioxidant activity assessed as superoxide anion radical scavenging rate at 0.6 g/L relative to control. The procedure, abridged: as §3
The nature of assay [22]: Antioxidant activity assessed as reduction of potassium ferricyanide trivalent iron into potassium ferrocyanide bivalent iron and ferrous iron by measuring eliminate efficiency at 0.6 g/L relative to control. Also on record: scale not given: the % may be the effect or the level left. A digest of the protocol: as §1
Assay [23] is described as follows: Antioxidant activity assessed as reduction in lipid peroxidation by measuring antiperoxide-index at 0.4 g/L by thiobarbituric acid method relative to control. Set-up: scale not given: the % may be the effect or the level left. The procedure, abridged:
as §4

A short description of assay [24]: Antioxidant activity assessed as reduction in lipid peroxidation by measuring antiperoxide-index at 0.2 g/L by thiobarbituric acid method relative to control. Set-up: scale not given: the % may be the effect or the level left. A digest of the protocol: as §4

Regarding `Oc1ccc2c(c1)OCO2`, the Activity was found to be 82.6% in assay [1]; 56.2% in [2]; 69.6% in assay [3]; 63.3% in [4]; 67.4% in [5]; 13% in assay [6]. Moreover, the Activity came to 30.2% in assay [7]; 12.4% in [8]; 74.9% in [9]; 81.9% in assay [10]; 12.1% in assay [11]; 66.1% in assay [12]. In addition, the Activity in [13] came out at 75.4%; in assay [14], 70.3%; in assay [15], 71.5%; in [16], 72.8%; in assay [17] it was 27.8%; in [18] it was 70.8%. For the same compound, the Activity stood at 29.7% in assay [19]; 55.1% in assay [20]; 52.7% in assay [21]; 56.4% in assay [22]; 30.6% in assay [23]; 12.8% in assay [24].
For `O=C(Oc1ccc2c(c1)OCO2)c1c(Cl)cccc1Cl`, the Activity in assay [1] stood at 84.3%; in assay [2] it was 60.6%; in [3] it was 75%; in assay [4], 68.2%; in assay [5] it was 72.7%; in assay [6] it was 14%. Besides, the Activity in assay [7] was 32.7%; in assay [8] it was 14.3%; in assay [9], 82.6%; in assay [10] it was 83.4%; in assay [11] it was 13%; in [12], 72.9%. The Activity came out at 75.8% in assay [13]; 75.8% in [14]; 77.1% in [15]; 80.2% in assay [16]; 29.9% in [17]; 76.4% in assay [18]. The Activity turned out to be 34.4% in assay [19]; 60.8% in [20]; 56.9% in assay [21]; 65.4% in [22]; 33.8% in assay [23]; 14.1% in assay [24].
On to `O=C(Oc1ccc2c(c1)OCO2)c1ccccc1Cl`, for which the Activity in assay [1] stood at 85.6%; in assay [2], 61.5%; in assay [3], 76.5%; in assay [4], 69.5%; in assay [5], 73.8%; in assay [6], 14.2%. Also, the Activity was 34.4% in [7]; 14.6% in assay [8]; 83.5% in [9]; 84.7% in [10]; 13.3% in assay [11]; 73.7% in assay [12]. The Activity was found to be 77% in assay [13]; 77.2% in assay [14]; 78.2% in assay [15]; 81.1% in assay [16]; 30.5% in assay [17]; 77.5% in assay [18]. Further, the Activity in assay [19] amounted to 34.9%; in [20], 61.4%; in [21] it was 57.9%; in assay [22], 66.4%; in assay [23], 34.1%; in assay [24] it was 14.2%.
Turning to `O=c1oc2ccc3c(c2c2cccc(Cl)c12)OCO3`, the Activity in [1] was found to be 96.1%; in [2], 74.9%; in assay [3], 94.1%; in assay [4], 85.5%; in assay [5], 89.9%; in [6], 17.3%. Besides, the Activity is 40.6% in assay [7]; 16.4% in assay [8]; 95.7% in assay [9]; 95.2% in assay [10]; 16.3% in assay [11]; 84.5% in assay [12]. In addition, the Activity is 86.5% in [13]; 95% in assay [14]; 95.3% in assay [15]; 92.9% in [16]; 37.5% in [17]; 94.4% in assay [18]. Also, the Activity in assay [19] worked out at 39.3%; in assay [20], 70.4%; in assay [21], 71.3%; in [22] it was 74.6%; in assay [23], 39.1%; in assay [24], 16.3%.
For `O=c1oc2ccc3c(c2c2cc(Cl)ccc12)OCO3`, the Activity came to 99.8% in [1]; 77.3% in [2]; 95.7% in assay [3]; 87% in assay [4]; 92.7% in assay [5]; 17.9% in assay [6]. For the same compound, the Activity in assay [7] was 42.9%; in assay [8], 17%; in assay [9], 99.4%; in [10], 98.8%; in assay [11], 16.6%; in assay [12], 87.8%. Also, the Activity turned out to be 89.9% in [13]; 96.7% in assay [14]; 98.3% in [15]; 96.5% in assay [16]; 38.1% in [17]; 97.4% in assay [18]. For the same compound, the Activity was 40.8% in assay [19]; 73.1% in assay [20]; 72.5% in [21]; 77.5% in assay [22]; 40.6% in [23]; 16.9% in [24].
Consider `O=C(Oc1ccc2c(c1)OCO2)c1cc(Cl)ccc1Cl`, for which the Activity in assay [1] was found to be 76.1%; in assay [2], 58.9%; in assay [3], 69.8%; in assay [4], 63.5%; in assay [5] it was 70.7%; in assay [6], 13.6%. Besides, the Activity in assay [7] was determined as 32.6%; in assay [8], 12.9%; in [9], 76.2%; in assay [10] it was 75.3%; in assay [11] it was 12.1%; in [12], 67.3%. Besides, the Activity in [13] was determined as 68.5%; in assay [14], 70.5%; in assay [15], 74.9%; in assay [16], 74%; in assay [17] it was 27.9%; in assay [18], 74.2%. Also, the Activity in [19] stood at 31.1%; in [20], 56.1%; in assay [21] it was 52.9%; in assay [22] it was 59%; in assay [23] it was 31.1%; in assay [24], 13%.
As for `O=c1oc2ccc3c(c2c2ccc(Cl)cc12)OCO3`, the Activity in [1] was 94.3%; in assay [2], 73.5%; in assay [3], 92.6%; in [4] it was 84.2%; in assay [5], 88.2%; in assay [6], 17%. Further, the Activity in assay [7] turned out to be 40.8%; in assay [8] it was 16.1%; in assay [9], 97.2%; in assay [10], 93.4%; in assay [11], 16.1%; in [12], 85.8%. Besides, the Activity in assay [13] is 84.9%; in assay [14], 93.5%; in [15], 93.6%; in [16], 94.4%; in assay [17], 36.9%; in assay [18], 92.6%. Besides, the Activity in assay [19] amounted to 38.5%; in assay [20], 71.5%; in assay [21], 70.1%; in assay [22], 73.2%; in [23] it was 39.7%; in assay [24], 16.6%.

(Values after ChEMBL document CHEMBL4673330, “Preparations and antioxidant activities of sesamol and it's derivatives” (Bioorg Med Chem Lett, 2021).)
